Compounds with a hit are over-represented: about 1.4% of the library has one in this group of screens.
MT1-MMP act inh = inhibitors of human MT1-MMP activation; GFP/RFP ratio change, % at 20 µM; P50281; 360,000 tested, 0.061% active; HT1080 RFP-PRO-GFP cells, GFP/RFP ratio fluorescence, overnight; percent of plate control window, DMSO zero; AID 651647;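 active means GFP/RFP ratio change of at least 30% with cell ATP level not reduced by more than half and red fluorescence within 50% of control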
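Assay system: RFP-PRO-GFP reporter HT1080 cells; read-out basis: GFP/RFP fluorescence ratio; benchmarks: DMSO wells and RFP-L50D-GFP cells; doses: 20 µM single dose, 1% DMSO; schedule: overnight cell settling, then overnight compound exposure, 37 °C, 5% CO2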
NRP1-CendR mod = NRP-1/CendR interaction modulation. O14786. FAM-RPARPAR peptide binding to NRP-1, fluorescence polarization. inhibition, % at 25 µM. 360,000 tested, 0.85% active. AID 602438;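 active means inhibition or corrected inhibition above about 18%, plus a signal ratio from 0.5 to 1.5, limit read from the data, passing the limit was not always enough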
Target sequence (O14786 whole entry, looked up): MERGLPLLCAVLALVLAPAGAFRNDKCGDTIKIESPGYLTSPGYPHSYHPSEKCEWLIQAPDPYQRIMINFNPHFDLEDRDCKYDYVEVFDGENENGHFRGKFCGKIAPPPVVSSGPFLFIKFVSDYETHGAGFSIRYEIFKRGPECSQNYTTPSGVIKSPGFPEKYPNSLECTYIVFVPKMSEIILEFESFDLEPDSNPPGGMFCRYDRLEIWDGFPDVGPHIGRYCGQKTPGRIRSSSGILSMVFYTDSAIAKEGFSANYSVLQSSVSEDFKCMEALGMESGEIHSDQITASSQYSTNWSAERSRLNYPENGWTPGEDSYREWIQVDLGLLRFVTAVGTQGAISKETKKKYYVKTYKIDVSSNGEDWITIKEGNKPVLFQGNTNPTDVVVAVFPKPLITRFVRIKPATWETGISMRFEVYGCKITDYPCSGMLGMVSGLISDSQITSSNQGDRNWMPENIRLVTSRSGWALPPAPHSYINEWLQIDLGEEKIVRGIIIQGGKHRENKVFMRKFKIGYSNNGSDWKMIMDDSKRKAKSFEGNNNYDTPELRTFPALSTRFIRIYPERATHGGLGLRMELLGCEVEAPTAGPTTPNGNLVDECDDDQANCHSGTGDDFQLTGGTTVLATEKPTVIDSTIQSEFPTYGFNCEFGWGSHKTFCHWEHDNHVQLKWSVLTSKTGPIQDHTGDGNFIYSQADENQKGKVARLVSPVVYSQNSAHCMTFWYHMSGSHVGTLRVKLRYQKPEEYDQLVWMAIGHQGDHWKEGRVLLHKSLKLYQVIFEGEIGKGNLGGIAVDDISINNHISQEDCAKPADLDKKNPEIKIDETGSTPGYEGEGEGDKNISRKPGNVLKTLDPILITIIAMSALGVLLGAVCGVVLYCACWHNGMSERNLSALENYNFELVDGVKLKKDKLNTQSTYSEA
iPSC survival up = enhancers of human iPSC single-cell survival; hiPSC single-cell survival, ATPlite luminescence; 100% = ROCK inhibitor wells, 0% = DMSO; survival enhancement, % at 20 µM; 360,000 tested, 0.044% active; AID 602274; in the data active means survival enhancement above about 18%;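 further: cells exposed to compounds for 16 hours before the ATP read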
SKN-1 block = inhibitors of C. elegans SKN-1; C. elegans VP596 Pgst-4::GFP/RFP ratio, acrylamide-induced, 24 h; inhibition, % at 21.8 µM; 360,000 tested, 0.49% active;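 active means interference check ratio from 0.5 to 1.5 plus GFP to RFP signal ratio inhibition reaching or exceeding a fixed threshold, cut at about 30% in these data, passing the limit was not always enough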
The depositor's hits bear a star; nt = no result given.

SMILES | MT1-MMP act inh | NRP1-CendR mod | iPSC survival up | SKN-1 block
CCOc1ccc(S(=O)(=O)N2CCN(C(=O)c3sccc3C)CC2)cc1 | -5 | 27* | 2 | -9
Cc1cc(C)n(-c2ccc(F)cc2)c(=O)c1C#N | 0 | 10 | -2 | -3
O=C(NCCN1CCN(S(=O)(=O)c2ccc([N+](=O)[O-])cc2)CC1)C(=O)Nc1ccccc1 | 3 | -8 | 0 | 0
CC1(C(=O)NS(=O)(=O)c2cccc(C#N)c2)CCN1C(=O)c1ccccc1CCc1ccccc1 (stereo not drawn) | 0 | 2 | 0 | 14
CCCS(=O)(=O)NC(=O)C1(C)CCN(C(=O)c2ccccc2Br)C1 (stereo not drawn) | 2 | -7 | 10 | -1
CC[C@@]12C(=O)N(c3ccc(C)cc3)C(=O)N1[C@H](c1cccc(C)c1)[C@@H]1C(=O)N(Cc3ccccc3)C(=O)[C@@H]12 | -6 | 9 | 5 | 7
CC1CC1C(=O)OCC(=O)N(C)CC(=O)Nc1ccc(F)cc1 (stereo not drawn) | 0 | -14 | 0 | 7
c1ccc(-c2nc3ccccc3o2)nc1 | 0 | 1 | -3 | 1
CCCC(=O)N1CCN(c2ccc(NC(=O)c3cc4ccccc4o3)cc2)CC1 | 1 | 5 | -1 | 48*
COC(=O)/C=C1\C(=O)N(c2nc3ccccc3s2)C(=S)N1c1ccc(F)cc1 | -30 | 27* | -2 | -35
CCn1c(=NC(=O)CSCC(=O)Nc2nccs2)sc2ccccc21 | 0 | 32* | 1 | 11
CC1Cc2ccccc2N1S(=O)(=O)c1cccc(C(=O)NCCCn2ccnc2)c1 (stereo not drawn) | 1 | 10 | -1 | 9
CCOc1ccccc1NC(=O)CSc1c(C)n[nH]c1C | 3 | 0 | -1 | -15
O=C(Nc1cccc([N+](=O)[O-])c1)C1C2CC/C=C\CCC21 (stereo not drawn) | 3 | 41* | 0 | -10
O=C(Nn1cnnc1)c1ccccc1Cl | 2 | -9 | 0 | 12
O=C(CN1C(=O)NC2(CCCC2)C1=O)Nc1cc(S(=O)(=O)N2CCOCC2)ccc1OCC(F)(F)F | 2 | 8 | 0 | 40*
Fc1ccc(-c2cnn3c(-c4cccs4)ccnc23)cc1 | -22 | -42 | -4 | 29
Cc1ccc(NC(=O)c2cc(N3C(=O)C4CCCCC4C3=O)ccc2N2CCOCC2)cc1 (stereo not drawn) | 4 | 25* | 1 | 4
CC(C)CC(=O)Nc1ccc(Nc2ccccc2)cc1 | 3 | 5 | 4 | 35*
COc1ccc(S(=O)(=O)N(CC(=O)O)c2ccccn2)cc1 | 3 | 16 | -1 | 15
COc1ccc(CC(=O)Nc2ccc(S(=O)(=O)Nc3cc(C)on3)cc2)cc1 | 1 | 3 | 1 | -1
O=C(CN1CCN(CC(=O)Nc2ccc(F)cc2)CC1)NCC1(N2CCOCC2)CCCCC1 | -7 | 4 | 0 | 13
Cc1ccc(-c2nc3ccc(Cl)cc3c(=O)n2O)cc1 | 3 | 5 | 0 | -8
Cc1ccccc1N1CCN(C2CCCN(C(=O)CCN3CCCCC3=O)C2)CC1 (stereo not drawn) | 0 | -2 | 1 | 3
O=C(COC(=O)C1CCC1)NCc1ccc(Cl)cc1Cl | 2 | -3 | 0 | -2
SMILES | MT1-MMP act inh | NRP1-CendR mod | iPSC survival up | SKN-1 block
c1ccn2cc(-c3ccc4c(c3)OCCO4)nc2c1 | 5 | 0 | -5 | 38*
CC(C(=O)NCC1CCCO1)N1C(=O)C2C3CC(C(Br)C3Br)C2C1=O (stereo not drawn) | 2 | 19* | 0 | 1
O=C(NC1CC1)c1ccc(COc2ccc(F)cc2)o1 | -4 | 25* | 0 | -11
Cc1ccc(S(=O)(=O)N(C)C)cc1NC(=O)CN1C(=O)NC2(CCCCCC2)C1=O | -1 | 13 | 0 | 14
O=c1[nH]nc(-c2ccc(OCc3ccc(Cl)cc3Cl)cc2)o1 | -1 | 6 | 0 | -19
COc1ccc(C2CC(=O)C=C(NC3CCCC3)C2)cc1 (stereo not drawn) | -2 | 29* | 2 | 0
COc1ccccc1NS(=O)(=O)c1cc(N)ccc1N1CCOCC1 | 0 | -10 | 3 | 2
O=C(NCCO)c1cccc(-c2ccc3nncn3c2)c1 | 1 | 2 | -1 | 48*
COc1ccc(-c2csc(C(O)c3ccc(F)c(F)c3)n2)cn1 (stereo not drawn) | 6 | 21* | 0 | 13
CCOc1ccc(S(=O)(=O)NCc2ccccc2OC)cc1 | nt | 0 | -1 | -14
O=C(CCCCCN1C(=O)c2ccccc2C1=O)NC1CCCC1 | 2 | 24* | 4 | 2
Cc1ccc(-c2c(C)nn3c(N4CCOCC4)cc(C)nc23)cc1 | -1 | 5 | 0 | 35*
CN(C)c1cccc2c(S(=O)(=O)NC(=O)[C@H]3O[C@@H](n4cnc5c(N)ncnc54)[C@H](O)[C@@H]3O)cccc12 | 2 | 25* | -1 | 3
COCCC(=O)N1CCC(Oc2ccc(C(=O)NCCn3cccn3)cc2)CC1 | -2 | 36* | 1 | 4
CN(C)c1ccc(N=Nc2ccc3ncccc3c2)cc1 | 23 | 0 | -6 | 59*
Cc1ccccc1CSc1ncnc2ccccc12 | -8 | 3 | 0 | 6
COc1ccc(Nc2ccc(Nc3ccc(OC)cc3)nn2)cc1 | 0 | 4 | 1 | 5
Cc1cccc(NC(=O)c2nc[nH]c2C(=O)N[C@@H](Cc2ccccc2)C(=O)OC(C)(C)C)c1 | 1 | -2 | -1 | 16
Cc1ccc(S(=O)(=O)N2CCN(CCO)CC2)cc1-c1nnc2c3ccccc3c(C)nn12 | 2 | -19 | 6 | -1
Cn1cccc1/C=C1\SC(=S)N(NC(=O)c2cccc(Cl)c2)C1=O | -8 | -50 | 2 | 38*
Nc1ccc(O)cc1C(=O)OCC(=O)C12CC3CC(CC(C3)C1)C2 | 5 | -9 | 2 | 45*
O=C(NCc1ccco1)C1CC(c2ccc(C(F)(F)F)cc2)=NO1 (stereo not drawn) | 4 | 31* | 0 | 7
CC(=O)Nc1ccc(C(=O)OCC(=O)NCCC2=CCCCC2)cc1 | 5 | -3 | 0 | 5
CC(=O)N/N=C/c1cc(C(C)C)cc(/C=N/NC(C)=O)c1O | -113 | 41* | 1 | 4
CCOC(=O)c1nn(-c2ccccc2)c(C#N)c1N | 2 | 39* | 1 | -5
Cc1ccc(S(=O)(=O)N2CCCCC2)cc1NC(=O)CSCC(=O)O | -3 | 59* | -1 | 1

High-throughput results (PubChem BioAssay)
